Results from PMC11144404 (Drug Design, Development and Therapy, 2024).

Legend:
[1] = Steady-state plasma pharmacokinetics of henagliflozin alone or with HCTZ; assay type: in vivo, human
[2] = test system: healthy Chinese volunteers; assay: Safety and tolerability; assay type: in vivo, human; details: per treatment period
Procedure, shortened: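 12 enrolled healthy Chinese men aged 18–40 y with BMI 19–26 kg/m2. All had normal blood chemistry, haematology, urinalysis, vital signs and hepatitis/HIV serology, and stopped interfering medications 4 weeks before the study. Treatment-emergent adverse events were recorded as events and subjects for each treatment period (multiple-dose monotherapy with each drug, then co-administration). Drug relatedness was assessed.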

[3] = 2.5 mg dose group; cited from earlier work
[4] = test system: healthy subjects and patients with T2DM; details: cited from earlier work
[5] = Steady-state plasma pharmacokinetics of HCTZ alone or with henagliflozin; assay type: in vivo, human

| Structure (SMILES) | Increase of Css,max by co-administration ([1]; co-administration with HCTZ vs henagliflozin alone) | 90% CI of ratio of geometric means (combination: monotherapy) for AUCτ,ss ([1]; henagliflozin, compared with bioequivalence interval) | All TEAEs, number of subjects ([2]; of 12 subjects) | Diarrhea, number of subjects ([2]; of 12 subjects) | Dizziness, number of subjects ([2]; of 12 subjects) | Eczema, number of subjects ([2]; of 12 subjects) | Subjects reporting TEAEs ([2]; of 12 subjects) | All TEAEs, number of subjects ([2]; of 12 subjects, listed as henagliflozin) | All TEAEs, number of events ([2]; figure in brackets) | Drug-related TEAEs, number of events ([2]; figure in brackets) | Difference in AUC0-24h and Cmax between males and females [3] | Benefit of 20 mg group compared with 5 mg and 10 mg groups (PK/PD) ([4]; 5–20 mg dosing range, healthy subjects and patients with T2DM) | Effect on blood glucose, blood electrolytes, or blood pressure ([4]; healthy people) | 90% CI of ratio of geometric means (combination: monotherapy) for AUCτ,ss ([5]; HCTZ, compared with bioequivalence interval) | Decrease of Css,max by co-administration ([5]; co-administration with henagliflozin vs HCTZ alone) | Drug-related TEAEs, number of subjects ([2]; of 12 subjects) | Thirst, number of subjects ([2]; of 12 subjects) |
| --- | --- | --- | --- | --- | --- | --- | --- | --- | --- | --- | --- | --- | --- | --- | --- | --- | --- |
| CCOc1ccc(Cc2cc([C@@]34OC[C@@](CO)(O3)[C@@H](O)[C@H](O)[C@H]4O)ccc2Cl)cc1F [Henagliflozin] | 24.32% | fell between 0.80 and 1.25 | 4(4) | 2(2) | 1(1) | 1(1) | 33.3% | 4 | four | all TEAEs were considered to be related to henagliflozin | no statistical difference | no significant benefit | no effect | – | – | – | – |
| NS(=O)(=O)c1cc2c(cc1Cl)NCNS2(=O)=O [HCTZ, Hydrochlorothiazide] | – | – | 11 | 2(2) | – | 0(0) | 91.7% | – | – | – | – | – | – | within the bioequivalence interval of 0.80–1.25 | 19.41% | 11 | 10(10) |
